# From PMC3049920 (Journal of immunology (Baltimore, Md. : 1950), 2010)
# Legend:
# [1] = system: IFNγ+ cells in mouse splenocytes; test: Induction of IFNγ+ cells in mouse splenocytes in vitro; assay type: cell-based; conditions: optimal dose 20 µg/ml
# In short: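 Splenocytes came from female 129 mice, 3–5 weeks old. They were cultured 16 h in RPMI 1640/10% FCS with or without test agent in plates coated with anti-mouse IFNγ antibody. IFNγ+ cells were detected in situ by ELISPOT and counted with an automated reader. Values are mean ± SD of duplicates.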
# B16 melanoma tumors = B16 melanoma tumors in C57BL/6 mice; assay type: in vivo, mouse; conditions: 12 mg, daily, 5 d/wk, s.c.
# [2] = system: IFNγ+ cells in human peripheral blood; test: Induction of IFNγ+ cells in human peripheral blood in vitro; assay type: cell-based; conditions: 20 µg/ml
# In short: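 Whole heparinized blood (0.1 ml) from healthy volunteers was incubated with test agent at 37°C for 4 h. RBCs were lysed with hypotonic buffer (10 mM Tris pH 7.4, 10 mM NaCl), and the WBC pellet was washed and resuspended in RPMI 1640/10% FCS. IFNγ+ cells were quantified by human IFNγ ELISPOT (16 h culture). Values are mean ± SD of duplicates.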
# [3] = system: cellular phospho-tyrosine proteins in Jurkat cells; test: Profile of cellular phospho-tyrosine proteins in Jurkat cells; assay type: cell-based, human; conditions: 10 min
compound,measurement,setting,value
"O.O.O.O.O.O.O.O.O.O=C([O-])[C@@H]1[O][Sb](=[O])([O][Sb]2(=[O])[O][C@H]([C@H](O)CO)[C@H](O)[C@H](C(=O)[O-])[O]2)[O][C@H]([C@H](O)CO)[C@@H]1O.[Na+].[Na+].[Na+] (stereo partly shown) [SSG, sodium stibogluconate]",maximal increase of IFNγ+ cells,[1],~ 3 fold
same,response of B16 tumors,B16 melanoma tumors,not responsive
same,induction of IFNγ+ cells,[2],~ 2 fold
pervanadate [pervanadate (PV)],effect on profile of cellular phospho-tyrosine proteins,[3],marked increases of multiple phosphotyrosine proteins
